Calls of active or inactive are those of the source. The rule behind the calls is not given here.
Legend:
MCF7 [1] = assay: Antiproliferative activity against human MCF7 cells incubated for 3 days by sulforhodamine B assay; format: functional, cell-based; conditions: MCF7, 72 h
Procedure, shortened: (§1)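 Cells in DMEM with 10% heat-inactivated FBS, penicillin–streptomycin and 2 mM L-glutamine at 37 °C, 5% CO2. Seeded at 5 × 10^3 cells/cm2 in quadruplicate. After 24 h, exposed to increasing compound concentrations for 3 days. Fixed with cold 10% TCA, stained with 0.4% sulforhodamine in 1% acetic acid, dye solubilized in 10 mM Tris-base pH 10.5, OD read at 492 nm. IC50 by linear interpolation on semilog dose–response curve. Mean ± SEM of four independent determinations.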

T84 [2] = assay: Induction of cell cycle arrest in 24 hrs serum-starved human T84 cells assessed as accumulation at G2-M phase at antiproliferative IC50 incubated for 24 hrs by propidium iodide staining based flow cytometry (reference value: 18 +/- 1%); format: functional
A549 [3] = assay: Induction of cell cycle arrest in 24 hrs serum-starved human A549 cells assessed as accumulation at S phase at antiproliferative IC50 incubated for 24 hrs by propidium iodide staining based flow cytometry (reference value: 12 +/- 0.9%); format: functional
MCF7 [4] = assay: Induction of cell cycle arrest in 24 hrs serum-starved human MCF7 cells assessed as accumulation at G0-G1 phase at 2 times antiproliferative IC50 incubated for 24 hrs by propidium iodide staining based flow cytometry (reference value: 51 +/- 0.9%); format: functional
MCF7 [5] = assay: Induction of cell cycle arrest in 24 hrs serum-starved human MCF7 cells assessed as accumulation at G2-M phase at antiproliferative IC50 incubated for 24 hrs by propidium iodide staining based flow cytometry (reference value: 28 +/- 0.3%); format: functional
T84 [6] = assay: Antiproliferative activity against human T84 cells incubated for 3 days by sulforhodamine B assay; format: functional, cell-based; conditions: T84, 72 h; procedure, shortened: as §1
MCF7 [7] = assay: Induction of apoptosis in 24 hrs serum-starved human MCF7 cells assessed as accumulation at subG1 phase at 2 times antiproliferative IC50 incubated for 24 hrs by propidium iodide staining based flow cytometry (reference value: 4 +/- 1.1%); format: functional
MCF7 [8] = assay: Induction of apoptosis in human MCF7 cells at antiproliferative IC50 incubated for 6 hrs by fluorescence microscopy based TUNEL DNA fragmentation assay; format: functional, cell-based
A549 [9] = assay: Induction of cell cycle arrest in 24 hrs serum-starved human A549 cells assessed as accumulation at G0-G1 phase at 2 times antiproliferative IC50 incubated for 24 hrs by propidium iodide staining based flow cytometry (reference value: 62 +/- 1%); format: functional
MCF7 [10] = assay: Induction of cell cycle arrest in 24 hrs serum-starved human MCF7 cells assessed as accumulation at S phase at antiproliferative IC50 incubated for 24 hrs by propidium iodide staining based flow cytometry (reference value: 17 +/- 0.8%); format: functional
T84 [11] = assay: Induction of cell cycle arrest in 24 hrs serum-starved human T84 cells assessed as accumulation at G0-G1 phase at antiproliferative IC50 incubated for 24 hrs by propidium iodide staining based flow cytometry (reference value: 65 +/- 1.1%); format: functional
MCF7 [12] = assay: Induction of apoptosis in 24 hrs serum-starved human MCF7 cells assessed as accumulation at subG1 phase at antiproliferative IC50 incubated for 24 hrs by propidium iodide staining based flow cytometry (reference value: 4 +/- 1.1%); format: functional
T84 [13] = assay: Induction of apoptosis in 24 hrs serum-starved human T84 cells assessed as accumulation at subG1 phase at 2 times antiproliferative IC50 incubated for 24 hrs by propidium iodide staining based flow cytometry (reference value: 4 +/- 0.3%); format: functional
MCF7 [14] = assay: Induction of cell cycle arrest in 24 hrs serum-starved human MCF7 cells assessed as accumulation at S phase at 2 times antiproliferative IC50 incubated for 24 hrs by propidium iodide staining based flow cytometry (reference value: 17 +/- 0.8%); format: functional
A549 [15] = assay: Antiproliferative activity against human A549 cells incubated for 3 days by sulforhodamine B assay; format: functional, cell-based; conditions: A549, 72 h; procedure, shortened: as §1
A549 [16] = assay: Induction of cell cycle arrest in 24 hrs serum-starved human A549 cells assessed as accumulation at S phase at 2 times antiproliferative IC50 incubated for 24 hrs by propidium iodide staining based flow cytometry (reference value: 12 +/- 0.9%); format: functional
A549 [17] = assay: Induction of cell cycle arrest in 24 hrs serum-starved human A549 cells assessed as accumulation at G2-M phase at 2 times antiproliferative IC50 incubated for 24 hrs by propidium iodide staining based flow cytometry (reference value: 22 +/- 1.8%); format: functional
A549 [18] = assay: Induction of cell cycle arrest in 24 hrs serum-starved human A549 cells assessed as accumulation at G2-M phase at antiproliferative IC50 incubated for 24 hrs by propidium iodide staining based flow cytometry (reference value: 22 +/- 1.8%); format: functional
T84 [19] = assay: Induction of cell cycle arrest in 24 hrs serum-starved human T84 cells assessed as accumulation at S phase at antiproliferative IC50 incubated for 24 hrs by propidium iodide staining based flow cytometry (reference value: 13 +/- 0.6%); format: functional
MCF7 [20] = assay: Induction of cell cycle arrest in 24 hrs serum-starved human MCF7 cells assessed as accumulation at G2-M phase at 2 times antiproliferative IC50 incubated for 24 hrs by propidium iodide staining based flow cytometry (reference value: 28 +/- 0.3%); format: functional
A549 [21] = assay: Induction of apoptosis in 24 hrs serum-starved human A549 cells assessed as accumulation at subG1 phase at antiproliferative IC50 incubated for 24 hrs by propidium iodide staining based flow cytometry (reference value: 3.5 +/- 1.1%); format: functional
T84 [22] = assay: Induction of cell cycle arrest in 24 hrs serum-starved human T84 cells assessed as accumulation at S phase at 2 times antiproliferative IC50 incubated for 24 hrs by propidium iodide staining based flow cytometry (reference value: 13 +/- 0.6%); format: functional
T84 [23] = assay: Induction of apoptosis in 24 hrs serum-starved human T84 cells assessed as accumulation at subG1 phase at antiproliferative IC50 incubated for 24 hrs by propidium iodide staining based flow cytometry (reference value: 4 +/- 0.3%); format: functional
A549 [24] = assay: Induction of apoptosis in 24 hrs serum-starved human A549 cells assessed as accumulation at subG1 phase at 2 times antiproliferative IC50 incubated for 24 hrs by propidium iodide staining based flow cytometry (reference value: 3.5 +/- 1.1%); format: functional
T84 [25] = assay: Induction of cell cycle arrest in 24 hrs serum-starved human T84 cells assessed as accumulation at G0-G1 phase at 2 times antiproliferative IC50 incubated for 24 hrs by propidium iodide staining based flow cytometry (reference value: 65 +/- 1.1%); format: functional
A549 [26] = assay: Induction of cell cycle arrest in 24 hrs serum-starved human A549 cells assessed as accumulation at G0-G1 phase at antiproliferative IC50 incubated for 24 hrs by propidium iodide staining based flow cytometry (reference value: 62 +/- 1%); format: functional
MCF7 [27] = assay: Induction of cell cycle arrest in 24 hrs serum-starved human MCF7 cells assessed as accumulation at G0-G1 phase at antiproliferative IC50 incubated for 24 hrs by propidium iodide staining based flow cytometry (reference value: 51 +/- 0.9%); format: functional
T84 [28] = assay: Induction of cell cycle arrest in 24 hrs serum-starved human T84 cells assessed as accumulation at G2-M phase at 2 times antiproliferative IC50 incubated for 24 hrs by propidium iodide staining based flow cytometry (reference value: 18 +/- 1%); format: functional
MCF7 [29] = assay: Induction of apoptosis in human MCF7 cells at 2 times antiproliferative IC50 incubated for 6 hrs by fluorescence microscopy based TUNEL DNA fragmentation assay; format: functional, cell-based
Trypanosoma cruzi = assay: Antiparasitic activity against Trypanosoma cruzi; format: functional, organism-based

C[C@]1(CO)CCC[C@]2(C)c3cc4c(cc3C(=O)C[C@@H]12)C(=O)C=CC4=O
IC50 (MCF7 [1]): 6.6 µM
Activity (T84 [2]): 17%
Activity (A549 [3]): 14%
Activity (MCF7 [4]): 24%
Activity (MCF7 [5]): 19%
IC50 (T84 [6]): 8 µM
Activity (MCF7 [7]): 60%
Activity (MCF7 [8]): Active
Activity (A549 [9]): 59%
Activity (MCF7 [10]): 9.4%
Activity (T84 [11]): 63%
Activity (MCF7 [12]): 34%
Activity (T84 [13]): 6.3%
Activity (MCF7 [14]): 6.4%
IC50 (A549 [15]): 4.1 µM
Activity (A549 [16]): 16%
Activity (A549 [17]): 17%
Activity (A549 [18]): 20%
Activity (T84 [19]): 15%
Activity (MCF7 [20]): 9.7%
Activity (A549 [21]): 3.9%
Activity (T84 [22]): 17%
Activity (T84 [23]): 5.6%
Activity (A549 [24]): 8.1%
Activity (T84 [25]): 62%
Activity (A549 [26]): 63%
Activity (MCF7 [27]): 37%
Activity (T84 [28]): 15%

COc1ccc(OC)c2cc3c(cc12)C(=O)C[C@H]1[C@@](C)(CO)CCC[C@]31C
IC50 (MCF7 [1]): 33 µM
Activity (T84 [2]): 12%
Activity (A549 [3]): 12%
Activity (MCF7 [4]): 6.9%
Activity (MCF7 [5]): 17%
IC50 (T84 [6]): 42 µM
Activity (MCF7 [7]): 91%
Activity (A549 [9]): 67%
Activity (MCF7 [10]): 11%
Activity (T84 [11]): 68%
Activity (MCF7 [12]): 6.6%
Activity (T84 [13]): 8.2%
Activity (MCF7 [14]): 0.7%
IC50 (A549 [15]): 21 µM
Activity (A549 [16]): 7.5%
Activity (A549 [17]): 8%
Activity (A549 [18]): 14%
Activity (T84 [19]): 15%
Activity (MCF7 [29]): Active
Activity (MCF7 [20]): 1%
Activity (A549 [21]): 5.7%
Activity (T84 [22]): 9.4%
Activity (T84 [23]): 5.7%
Activity (A549 [24]): 18%
Activity (T84 [25]): 76%
Activity (A549 [26]): 68%
Activity (MCF7 [27]): 66%
Activity (T84 [28]): 6.1%

C[C@]1(CO)CCC[C@]2(C)c3cc4c(cc3C=C[C@@H]12)C(=O)C=CC4=O
IC50 (MCF7 [1]): 7.7 µM
Activity (T84 [2]): 18%
Activity (A549 [3]): 16%
Activity (MCF7 [4]): 5%
Activity (MCF7 [5]): 17%
IC50 (T84 [6]): 11.5 µM
Activity (MCF7 [7]): 93%
Activity (MCF7 [8]): Active
Activity (A549 [9]): 67%
Activity (MCF7 [10]): 12%
Activity (T84 [11]): 59%
Activity (MCF7 [12]): 32%
Activity (T84 [13]): 14%
Activity (MCF7 [14]): 0.7%
IC50 (A549 [15]): 8.3 µM
Activity (A549 [16]): 12%
Activity (A549 [17]): 15%
Activity (A549 [18]): 17%
Activity (T84 [19]): 17%
Activity (MCF7 [20]): 1.7%
Activity (A549 [21]): 4%
Activity (T84 [22]): 9%
Activity (T84 [23]): 6.2%
Activity (A549 [24]): 6.1%
Activity (T84 [25]): 71%
Activity (A549 [26]): 62%
Activity (MCF7 [27]): 39%
Activity (T84 [28]): 7.1%

CC1(C)CCC[C@@]2(C)c3cc4c(cc3CC[C@H]12)C(=O)C=CC4=O [CYCLOZONARONE]
IC50 (Trypanosoma cruzi): 0.7 µM

Reference: ChEMBL document CHEMBL3580613, “First enantiospecific syntheses of marine merosesquiterpenes neopetrosiquinones a and B: evaluation of biological activity” (J Nat Prod, 2015)
